In PMC4714695 (Cancer Science, 2015):
“Also recorded” adds a separate entry of the source.

Key:
[1] = tested on: Japanese patients with acute myeloid leukemia; experiment: Electrocardiogram QTcF assessment; format: in vivo, human
[2] = tested on: Japanese patients with acute myeloid leukemia; experiment: Phase I 3 + 3 dose escalation: dose-limiting toxicities and MTD; format: in vivo, human
Summary of the method: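 Open-label 3 + 3 escalation at 350, 400 and 450 mg (highest planned level), by 2-h IV infusion on days 1 and 15 of 28-day cycles; patients hospitalized in cycle 1. DLT: treatment-related CTCAE grade ≥3 non-hematologic AE in cycle 1. Exceptions: untreated nausea/vomiting, treatable grade 3 diarrhea, grade 3 febrile neutropenia or infection, lab abnormalities resolving within 5 days, grade 3 tumor lysis syndrome.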

[3] = tested on: Japanese patients with acute myeloid leukemia; experiment: Adverse events graded by CTCAE version 3.0; format: in vivo, human; settings: for Blood creatinine increased, all grades, patients / Decreased appetite, all grades, patients / Decreased appetite, grade 3, patients / Epistaxis, all grades, patients / Fatigue, all grades, patients / Febrile neutropenia, all grades, patients / Febrile neutropenia, grade 3, patients / Hyperuricemia, all grades, patients / Hypoalbuminemia, all grades, patients / Hypokalemia, all grades, patients / Hypokalemia, grade 3, patients / Infection, all grades, patients / Infection, grade 3, patients / Nausea, all grades, patients / Neutropenia, all grades, patients / Neutropenia, grade 4, patients / Pyrexia, all grades, patients / Sepsis, all grades, patients / Sepsis, grade 3, patients / Stomatitis, all grades, patients / Vomiting, all grades, patients / Rash, all grades, patients / Hypokalemia, grade 4, patients: irrespective of relationship
Summary of the method: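 Adults with relapsed/refractory or untreated AML unfit for standard induction, ECOG ≤2. Test compound given as a 2-h IV drip infusion on days 1 and 15 of 28-day cycles, at 350, 400 or 450 mg per administration. AEs from all cycles graded by CTCAE v3.0 and tabulated per dose cohort by MedDRA system organ class, preferred term and grade, with drug causality assigned. Safety cut-off 6 June 2014.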

[4] = tested on: PLK1; settings: cited from earlier work
[5] = 450 mg, day 29 (cycle 2, day 1)
[6] = all cohorts (N = 19), all grades
[7] = all cohorts (N = 19), all treatment cycles

CC[C@@H]1C(=O)N(C)c2cnc(Nc3ccc(C(=O)N[C@H]4CC[C@H](N5CCN(CC6CC6)CC5)CC4)cc3OC)nc2N1C(C)C [Volasertib]
Patients with >60 ms QTcF increase at end of infusion versus prior to infusion ([1]; 450 mg cohort 3 only): two patients | QTcF intervals >500 ms ([1]; all cohorts): No QTcF intervals >500 ms were reported | Time of maximum increase in mean QTcF interval after start of infusion ([1]; all dose cohorts): 2 h | Clinically relevant abnormalities in cardiologic assessment ([1]; any cohort, during treatment): No patients in any cohort developed clinically relevant abnormalities | Time by which mean QTcF returned to near baseline ([1]; post-dosing, all dose cohorts): ≤ 24 h | DLT in cycle 1 ([2]; 350 mg cohort): No DLT were reported | DLT in cycle 1 ([2]; 400 mg cohort): No DLT were reported | Patients with DLT in cycle 1 ([2]; 450 mg cohort 3, 6 evaluable patients): 1 | DLT observed (type) ([2]; 450 mg cohort 3, cycle 1): grade 4 abnormal liver function test; also recorded: reversible grade 4 liver function test abnormality | Day on which the patient was considered recovered from the DLT ([2]; 450 mg, reduced to 400 mg in cycle 2): 38 days | Total bilirubin in the patient with DLT ([2]; 450 mg, day 9 of cycle 1, reference 0.3–1.2 mg/dL): 1.1 mg/dL | ALT in the patient with DLT ([2]; 450 mg, day 9 of cycle 1, reference 6–30 IU/L): 116 IU/L | AST in the patient with DLT ([2]; 450 mg, day 9 of cycle 1, reference 13–33 IU/L): 131 IU/L | ALT in the patient with DLT ([2]; 450 mg, day 11 of cycle 1): 711 IU/L | AST in the patient with DLT ([2]; 450 mg, day 11 of cycle 1): 764 IU/L | Total bilirubin in the patient with DLT ([2]; 450 mg, day 11 of cycle 1): 2.6 mg/dL | ALT in the patient with DLT ([2]; 450 mg, day 16): 450 IU/L | AST in the patient with DLT ([2]; 450 mg, day 16): 156 IU/L | Total bilirubin in the patient with DLT ([2]; 450 mg, day 16): 3.8 mg/dL | ALT in the patient with DLT [2, 5]: 38 IU/L | AST in the patient with DLT [2, 5]: 15 IU/L | Total bilirubin in the patient with DLT [2, 5]: 1.0 mg/dL | Maximum tolerated dose (MTD) ([2]; intravenous 2-h infusion on days 1 and 15 of 28-day cycles): 450 mg | Blood creatinine increased, all grades, patients ([3]; 350 mg (n = 7)): 1 n | Decreased appetite, all grades, patients ([3]; 350 mg (n = 7)): 5 n | Decreased appetite, grade 3, patients ([3]; 350 mg (n = 7)): 1 n | Epistaxis, all grades, patients ([3]; 350 mg (n = 7)): 1 n | Fatigue, all grades, patients ([3]; 350 mg (n = 7)): 1 n | Febrile neutropenia, all grades, patients ([3]; 350 mg (n = 7)): 5 n | Febrile neutropenia, grade 3, patients ([3]; 350 mg (n = 7)): 5 n | Hyperuricemia, all grades, patients ([3]; 350 mg (n = 7)): 3 n | Hypoalbuminemia, all grades, patients ([3]; 350 mg (n = 7)): 2 n | Hypokalemia, all grades, patients ([3]; 350 mg (n = 7)): 3 n | Hypokalemia, grade 3, patients ([3]; 350 mg (n = 7)): 1 n | Infection, all grades, patients ([3]; 350 mg (n = 7)): 2 n | Infection, grade 3, patients ([3]; 350 mg (n = 7)): 2 n | Nausea, all grades, patients ([3]; 350 mg (n = 7)): 1 n | Neutropenia, all grades, patients ([3]; 350 mg (n = 7)): 1 n | Neutropenia, grade 4, patients ([3]; 350 mg (n = 7)): 1 n | Pyrexia, all grades, patients ([3]; 350 mg (n = 7)): 2 n | Sepsis, all grades, patients ([3]; 350 mg (n = 7)): 2 n | Sepsis, grade 3, patients ([3]; 350 mg (n = 7)): 2 n | Stomatitis, all grades, patients ([3]; 350 mg (n = 7)): 2 n | Vomiting, all grades, patients ([3]; 350 mg (n = 7)): 1 n | Patients reporting grade 4 AE ([3]; 350 mg cohort 1, neutropenia and thrombocytopenia): one of seven patients | Blood creatinine increased, all grades, patients ([3]; 400 mg (n = 4)): 2 n | Decreased appetite, all grades, patients ([3]; 400 mg (n = 4)): 1 n | Epistaxis, all grades, patients ([3]; 400 mg (n = 4)): 2 n | Fatigue, all grades, patients ([3]; 400 mg (n = 4)): 3 n | Febrile neutropenia, all grades, patients ([3]; 400 mg (n = 4)): 3 n | Febrile neutropenia, grade 3, patients ([3]; 400 mg (n = 4)): 3 n | Nausea, all grades, patients ([3]; 400 mg (n = 4)): 2 n | Neutropenia, all grades, patients ([3]; 400 mg (n = 4)): 1 n | Neutropenia, grade 4, patients ([3]; 400 mg (n = 4)): 1 n | Rash, all grades, patients ([3]; 400 mg (n = 4)): 4 n | Sepsis, all grades, patients ([3]; 400 mg (n = 4)): 1 n | Sepsis, grade 3, patients ([3]; 400 mg (n = 4)): 1 n | Stomatitis, all grades, patients ([3]; 400 mg (n = 4)): 1 n | Vomiting, all grades, patients ([3]; 400 mg (n = 4)): 1 n | Patients reporting grade 4 AE ([3]; 400 mg cohort 2, neutropenia and thrombocytopenia): two of four patients | Decreased appetite, all grades, patients ([3]; 450 mg (n = 8)): 2 n | Decreased appetite, grade 3, patients ([3]; 450 mg (n = 8)): 2 n | Epistaxis, all grades, patients ([3]; 450 mg (n = 8)): 2 n | Fatigue, all grades, patients ([3]; 450 mg (n = 8)): 1 n | Febrile neutropenia, all grades, patients ([3]; 450 mg (n = 8)): 7 n | Febrile neutropenia, grade 3, patients ([3]; 450 mg (n = 8)): 6 n | Hypoalbuminemia, all grades, patients ([3]; 450 mg (n = 8)): 1 n | Hypokalemia, all grades, patients ([3]; 450 mg (n = 8)): 2 n | Hypokalemia, grade 4, patients ([3]; 450 mg (n = 8)): 1 n | Infection, all grades, patients ([3]; 450 mg (n = 8)): 1 n | Nausea, all grades, patients ([3]; 450 mg (n = 8)): 4 n | Neutropenia, all grades, patients ([3]; 450 mg (n = 8)): 1 n | Neutropenia, grade 4, patients ([3]; 450 mg (n = 8)): 1 n | Pyrexia, all grades, patients ([3]; 450 mg (n = 8)): 2 n | Rash, all grades, patients ([3]; 450 mg (n = 8)): 3 n | Sepsis, all grades, patients ([3]; 450 mg (n = 8)): 2 n | Sepsis, grade 3, patients ([3]; 450 mg (n = 8)): 2 n | Stomatitis, all grades, patients ([3]; 450 mg (n = 8)): 2 n | Vomiting, all grades, patients ([3]; 450 mg (n = 8)): 2 n | Patients reporting grade 4 AE ([3]; 450 mg cohort 3, neutropenia, hypokalemia and abnormal liver function test): three of eight patients | Blood creatinine increased, all grades, patients ([3]; Total (N = 19)): 3 n | Decreased appetite, all grades, patients ([3]; Total (N = 19)): 8 n | Decreased appetite, grade 3, patients ([3]; Total (N = 19)): 3 n | Epistaxis, all grades, patients ([3]; Total (N = 19)): 5 n | Fatigue, all grades, patients ([3]; Total (N = 19)): 5 n | Febrile neutropenia, all grades, patients ([3]; Total (N = 19)): 15 n | Febrile neutropenia, grade 3, patients ([3]; Total (N = 19)): 14 n | Hyperuricemia, all grades, patients ([3]; Total (N = 19)): 3 n | Hypoalbuminemia, all grades, patients ([3]; Total (N = 19)): 3 n | Hypokalemia, all grades, patients ([3]; Total (N = 19)): 5 n | Hypokalemia, grade 3, patients ([3]; Total (N = 19)): 1 n | Hypokalemia, grade 4, patients ([3]; Total (N = 19)): 1 n | Infection, all grades, patients ([3]; Total (N = 19)): 3 n | Infection, grade 3, patients ([3]; Total (N = 19)): 2 n | Nausea, all grades, patients ([3]; Total (N = 19)): 7 n | Neutropenia, all grades, patients ([3]; Total (N = 19)): 3 n | Neutropenia, grade 4, patients ([3]; Total (N = 19)): 3 n | Pyrexia, all grades, patients ([3]; Total (N = 19)): 4 n | Rash, all grades, patients ([3]; Total (N = 19)): 7 n | Sepsis, all grades, patients ([3]; Total (N = 19)): 5 n | Sepsis, grade 3, patients ([3]; Total (N = 19)): 5 n | Stomatitis, all grades, patients ([3]; Total (N = 19)): 5 n | Vomiting, all grades, patients ([3]; Total (N = 19)): 4 n | Decreased appetite, frequency [3, 6]: 42.1% | Epistaxis, frequency [3, 6]: 26.3% | Fatigue, frequency [3, 6]: 26.3% | Febrile neutropenia, frequency [3, 6]: 78.9% | Hypokalemia, frequency [3, 6]: 26.3% | Nausea, frequency [3, 6]: 36.8% | Pyrexia, frequency [3, 6]: 21.1% | Rash, frequency [3, 6]: 36.8% | Sepsis, frequency [3, 6]: 26.3% | Stomatitis, frequency [3, 6]: 26.3% | Vomiting, frequency [3, 6]: 21.1% | Patients reporting CTCAE of grade ≥3 [3, 7]: 94.7% | Patients reporting at least one AE irrespective of cause [3, 7]: 19 patients | Patients reporting at least one drug-related AE [3, 7]: 19 patients | Inhibition of PLK1 [4]: selectively inhibit
